The values that follow come from ChEMBL document CHEMBL3751731, “Ferulic acid-carbazole hybrid compounds: Combination of cholinesterase inhibition, antioxidant and neuroprotection as multifunctional anti-Alzheimer agents” (Bioorg Med Chem, 2016).

Usually IC50 stands for the concentration that inhibits the measured activity by half. A lower IC50 goes with higher potency.

Molecules are shown by their SMILES. Activity calls are given as the source filed them. The rule behind the calls is not given here.

Data set [1] is described as follows: Antioxidant activity assessed as DPPH radical scavenging activity at 100 uM after 4 hrs by UV spectrophotometric analysis. The format is physicochemical. A digest of the protocol: (§1)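 DPPH radical at 0.1 mM in ethanol. Test compounds were in ethanol at 1–100 µM (1, 2, 10, 50, 100). Mixture lines used an equimolar (1:1) blend with ferulic acid. Absorbance was read at 517 nm before addition (Abs0) and after 4 h once stable (Abst). Scavenging % = (1 − Abst/Abs0) × 100.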

Data set [2] has as its target Cholinesterase (Homo sapiens, UniProt P06276). Briefly: Inhibition of human BChE using BTC as substrate preincubated for 5 mins followed by substrate addition measured after 2 mins by Ellman's assay. A digest of the protocol: (§2)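 Ellman's method with DTNB chromogen, acetylthiocholine (AChE) or butyrylthiocholine (BChE) iodide substrate, in potassium phosphate buffer pH 8.0 (KOH-adjusted). Compounds were diluted from ethanol stocks, with a top final concentration of 10^-4 M. At least five concentrations (normally 10^-4–10^-9 M) were run, each in triplicate, read at 412 nm at 25 °C. IC50 values are from inhibition curves, as means of at least three determinations.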
On the technique in general: DTNB colorimetry detects thiols as they appear.

Data set [3] in a line: Antioxidant activity assessed as galvinoxyl radical scavenging activity at 10 uM after 19 hrs by UV spectrophotometric analysis. The class given is physicochemical. A digest of the protocol:
(§3)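 Galvinoxyl radical at 2 µM in ethanol, with compounds in ethanol at 1, 2, 10, 50 or 100 µM. Mixture lines used an equimolar (1:1) blend with ferulic acid. A428 was recorded before addition and after 19 h once stable. Percent radical scavenged = (1 − Abst/Abs0) × 100.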

Data set [4] deals with Acetylcholinesterase (Electrophorus electricus, UniProt O42275). Briefly: Inhibition of electric eel AChE using ATC as substrate preincubated for 5 mins followed by substrate addition measured after 2 mins by Ellman's assay.
Data set [5] addresses Acetylcholinesterase (Homo sapiens, UniProt P22303). Briefly: Inhibition of human AChE using ATC as substrate preincubated for 5 mins followed by substrate addition measured after 2 mins by Ellman's assay. The procedure, abridged:
as §2

The target in data set [6] is Cholinesterase (Equus caballus, UniProt P81908). As to the kind of experiment: Inhibition of equine BChE using BTC as substrate preincubated for 5 mins followed by substrate addition measured after 2 mins by Ellman's assay.
The nature of data set [7]: Antioxidant activity assessed as galvinoxyl radical scavenging activity at 50 uM after 19 hrs by UV spectrophotometric analysis. The format is physicochemical. The procedure, abridged:
as §3

A short description of data set [8]: Antioxidant activity assessed as DPPH radical scavenging activity at 10 uM after 4 hrs by UV spectrophotometric analysis. The class given is physicochemical. A digest of the protocol:
as §1
Background: Loss of DPPH colour is used to gauge radical scavenging.

Data set [9] can be described thus: Antioxidant activity assessed as galvinoxyl radical scavenging activity at 2 uM after 19 hrs by UV spectrophotometric analysis. The format is physicochemical. A digest of the protocol: as §3
The nature of data set [10]: Antioxidant activity assessed as DPPH radical scavenging activity at 50 uM after 4 hrs by UV spectrophotometric analysis. The format is physicochemical. A digest of the protocol: as §1
A short description of data set [11]: Antioxidant activity assessed as DPPH radical scavenging activity at 2 uM after 4 hrs by UV spectrophotometric analysis. The class given is physicochemical. A digest of the protocol:
as §1

Data set [12] in a line: Antioxidant activity assessed as galvinoxyl radical scavenging activity at 100 uM after 19 hrs by UV spectrophotometric analysis. The class given is physicochemical. The procedure, abridged:
as §3

Data set [13] can be described thus: Antioxidant activity assessed as galvinoxyl radical scavenging activity at 1 uM after 19 hrs by UV spectrophotometric analysis. The class given is physicochemical. A digest of the protocol: as §3
Data set [14] can be described thus: Antioxidant activity assessed as DPPH radical scavenging activity at 1 uM after 4 hrs by UV spectrophotometric analysis. The class given is physicochemical. The procedure, abridged: as §1
Data set [15] has as its system PC-12. As to the kind of experiment: Neuroprotective effect in rat PC12 cells assessed as alleviation of H2O2 -induced toxicity after 24 hrs by MTT assay. The class given is functional, cell-based. A digest of the protocol:
(§4)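 PC12 cells (F-12, 10% FBS, 37 °C, 5% CO₂; 2000 cells/well, 24 h pre-culture) were co-treated with compound (0.1, 1, 10, 50; DMSO <0.5%) and H₂O₂ for 24 h. The mixture line used a 1:1 molar blend with ferulic acid. MTT for 4 h, formazan dissolved in DMSO, A540, blank-subtracted. Viability is % of control; three independent trials, mean ± SEM.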
On the technique in general: Formazan colour is commonly taken as a measure of viable cells.

Data set [16] in a line: Cytotoxicity against rat PC12 cells at 0.1 to 50 uM incubated for 24 hrs by MTT assay. The class given is cell-based. The conditions noted are these: pc-12, 24 h. The procedure, abridged:
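PC12 cells were grown in F-12 with 10% FBS and penicillin/streptomycin at 37 °C, 5% CO₂, seeded at 2000 cells/well and grown 24 h. Compounds were added from DMSO (final <0.5%) for 24 h. MTT (5 mg/mL) was added for 4 h, formazan dissolved in DMSO and A540 read after cell-free blank subtraction. Viability is % of control; three independent trials, mean ± SEM.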

The subject of data set [17] is PC-12. As to the kind of experiment: Neuroprotective effect in rat PC12 cells assessed as alleviation of amyloid beta42-induced toxicity after 24 hrs by MTT assay. The class given is functional, cell-based. The procedure, abridged:
(§5)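 Aβ42 was dissolved in hexafluoroisopropanol, dried to a film, taken up in F-12 and held at 4 °C for 24 h. PC12 cells (2000/well, 24 h pre-culture) were co-treated with this Aβ42 and compound (0.1–50; DMSO <0.5%) for 24 h. The mixture line used a 1:1 blend with ferulic acid. MTT for 4 h, A540; % of control, three independent trials, mean ± SEM.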

Data set [18] can be described thus: Antioxidant activity assessed as DPPH radical scavenging activity at 50 uM after 4 hrs by UV spectrophotometric analysis in presence of ferulic acid. The format is physicochemical. The procedure, abridged:
as §1

A short description of data set [19]: Antioxidant activity assessed as galvinoxyl radical scavenging activity at 100 uM after 19 hrs in presence of ferulic acid by UV spectrophotometric analysis. The format is physicochemical. A digest of the protocol: as §3
Data set [20] concerns PC-12. Briefly: Neuroprotective effect in rat PC12 cells assessed as alleviation of amyloid beta 42-induced toxicity at 1:1 compound to ferulic acid molar ratio after 24 hrs by MTT assay. The format is functional, cell-based. A digest of the protocol: as §5
The nature of data set [21]: Antioxidant activity assessed as DPPH radical scavenging activity at 100 uM after 4 hrs by UV spectrophotometric analysis in presence of ferulic acid. The format is physicochemical. The procedure, abridged:
as §1

Data set [22] can be described thus: Antioxidant activity assessed as galvinoxyl radical scavenging activity at 10 uM after 19 hrs in presence of ferulic acid by UV spectrophotometric analysis. The class given is physicochemical. A digest of the protocol: as §3
The nature of data set [23]: Antioxidant activity assessed as DPPH radical scavenging activity at 1 uM after 4 hrs by UV spectrophotometric analysis in presence of ferulic acid. The format is physicochemical. A digest of the protocol: as §1
Data set [24] can be described thus: Antioxidant activity assessed as DPPH radical scavenging activity at 2 uM after 4 hrs by UV spectrophotometric analysis in presence of ferulic acid. The class given is physicochemical. The procedure, abridged:
as §1

Data set [25] deals with PC-12. As to the kind of experiment: Neuroprotective effect in rat PC12 cells assessed as alleviation of H2O2-induced toxicity at 1:1 compound to ferulic acid molar ratio after 24 hrs by MTT assay. The format is functional, cell-based. The procedure, abridged:
as §4

Data set [26] can be described thus: Antioxidant activity assessed as galvinoxyl radical scavenging activity at 50 uM after 19 hrs in presence of ferulic acid by UV spectrophotometric analysis. The class given is physicochemical. The procedure, abridged: as §3
The nature of data set [27]: Antioxidant activity assessed as DPPH radical scavenging activity at 10 uM after 4 hrs by UV spectrophotometric analysis in presence of ferulic acid. The format is physicochemical. The procedure, abridged:
as §1

Data set [28] is described as follows: Antioxidant activity assessed as galvinoxyl radical scavenging activity at 1 uM after 19 hrs in presence of ferulic acid by UV spectrophotometric analysis. The class given is physicochemical. The procedure, abridged:
as §3

The nature of data set [29]: Antioxidant activity assessed as galvinoxyl radical scavenging activity at 2 uM after 19 hrs in presence of ferulic acid by UV spectrophotometric analysis. The format is physicochemical. A digest of the protocol: as §3

Chain of Acetylcholinesterase (Electrophorus electricus, UniProt O42275) (O42275 whole entry): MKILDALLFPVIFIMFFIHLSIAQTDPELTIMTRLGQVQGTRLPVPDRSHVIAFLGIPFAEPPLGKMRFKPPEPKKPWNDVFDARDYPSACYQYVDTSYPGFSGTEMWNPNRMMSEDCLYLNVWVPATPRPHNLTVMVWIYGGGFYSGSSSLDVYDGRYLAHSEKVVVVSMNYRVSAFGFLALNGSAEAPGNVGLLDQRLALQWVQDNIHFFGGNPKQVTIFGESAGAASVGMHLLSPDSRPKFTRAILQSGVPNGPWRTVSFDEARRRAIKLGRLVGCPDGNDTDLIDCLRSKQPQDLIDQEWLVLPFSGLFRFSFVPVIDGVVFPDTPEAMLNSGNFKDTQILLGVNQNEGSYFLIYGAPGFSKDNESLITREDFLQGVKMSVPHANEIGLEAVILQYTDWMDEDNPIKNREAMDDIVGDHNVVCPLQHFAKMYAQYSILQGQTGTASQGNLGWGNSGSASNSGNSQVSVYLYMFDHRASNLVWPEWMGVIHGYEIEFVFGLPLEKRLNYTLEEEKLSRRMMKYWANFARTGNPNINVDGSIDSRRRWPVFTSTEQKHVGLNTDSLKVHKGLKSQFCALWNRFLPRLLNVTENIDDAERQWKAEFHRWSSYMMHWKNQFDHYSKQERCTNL
Chain of Cholinesterase (Equus caballus, UniProt P81908) (P81908 whole entry): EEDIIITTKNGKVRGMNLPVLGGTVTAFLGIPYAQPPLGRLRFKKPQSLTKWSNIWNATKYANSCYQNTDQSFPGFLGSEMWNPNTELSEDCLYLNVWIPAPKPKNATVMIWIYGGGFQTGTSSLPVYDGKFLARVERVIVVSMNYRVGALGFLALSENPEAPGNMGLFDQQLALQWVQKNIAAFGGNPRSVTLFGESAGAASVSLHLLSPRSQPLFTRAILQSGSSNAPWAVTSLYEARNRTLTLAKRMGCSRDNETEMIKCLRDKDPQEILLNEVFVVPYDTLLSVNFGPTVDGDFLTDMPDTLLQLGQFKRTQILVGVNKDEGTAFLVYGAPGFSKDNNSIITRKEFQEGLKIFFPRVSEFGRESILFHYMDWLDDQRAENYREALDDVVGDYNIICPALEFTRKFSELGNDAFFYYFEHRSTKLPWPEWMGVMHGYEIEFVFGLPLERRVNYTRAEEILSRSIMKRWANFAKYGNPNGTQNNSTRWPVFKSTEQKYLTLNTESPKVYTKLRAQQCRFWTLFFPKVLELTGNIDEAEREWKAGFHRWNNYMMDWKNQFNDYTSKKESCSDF
Chain of Cholinesterase (Homo sapiens, UniProt P06276) (P06276 whole entry): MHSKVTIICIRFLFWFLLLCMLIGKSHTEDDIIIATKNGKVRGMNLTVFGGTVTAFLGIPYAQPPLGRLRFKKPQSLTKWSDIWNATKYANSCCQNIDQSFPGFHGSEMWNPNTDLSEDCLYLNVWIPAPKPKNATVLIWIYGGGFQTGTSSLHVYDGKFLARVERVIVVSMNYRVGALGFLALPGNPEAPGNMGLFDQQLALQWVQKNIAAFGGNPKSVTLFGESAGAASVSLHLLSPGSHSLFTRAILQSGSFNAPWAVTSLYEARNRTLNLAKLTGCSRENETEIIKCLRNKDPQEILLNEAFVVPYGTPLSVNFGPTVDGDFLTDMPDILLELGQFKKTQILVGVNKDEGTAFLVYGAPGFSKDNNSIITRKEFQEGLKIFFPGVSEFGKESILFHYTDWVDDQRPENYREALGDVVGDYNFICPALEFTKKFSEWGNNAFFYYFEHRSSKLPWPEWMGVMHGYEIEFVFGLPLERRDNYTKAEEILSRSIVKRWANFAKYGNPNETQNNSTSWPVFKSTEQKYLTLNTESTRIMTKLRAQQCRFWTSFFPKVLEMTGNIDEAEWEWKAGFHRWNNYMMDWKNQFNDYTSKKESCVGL
Chain of Acetylcholinesterase (Homo sapiens, UniProt P22303) (P22303 whole entry): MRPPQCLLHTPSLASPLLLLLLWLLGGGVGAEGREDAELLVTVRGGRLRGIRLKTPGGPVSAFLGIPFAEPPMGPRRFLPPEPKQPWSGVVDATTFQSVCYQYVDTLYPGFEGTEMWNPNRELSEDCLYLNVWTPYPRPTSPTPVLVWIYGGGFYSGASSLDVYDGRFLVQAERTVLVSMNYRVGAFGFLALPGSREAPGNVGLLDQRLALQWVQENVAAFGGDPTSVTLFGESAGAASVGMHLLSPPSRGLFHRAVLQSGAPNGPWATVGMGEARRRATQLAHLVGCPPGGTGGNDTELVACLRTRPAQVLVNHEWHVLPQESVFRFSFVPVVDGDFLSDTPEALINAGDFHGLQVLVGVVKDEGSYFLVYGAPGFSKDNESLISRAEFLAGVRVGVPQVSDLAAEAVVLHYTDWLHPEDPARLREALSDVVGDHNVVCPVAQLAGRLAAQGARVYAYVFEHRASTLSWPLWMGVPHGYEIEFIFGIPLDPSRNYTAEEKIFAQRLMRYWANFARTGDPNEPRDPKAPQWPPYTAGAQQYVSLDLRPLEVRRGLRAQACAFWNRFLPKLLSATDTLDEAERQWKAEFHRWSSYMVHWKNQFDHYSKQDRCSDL

As for `CCN(Cc1cccc2[nH]c3cc(Cl)ccc3c12)C(=O)/C=C/c1ccc(O)c(OC)c1`, the Activity in data set [1] is on record as 91.9%; in data set [3], 38.1%; in [7], 57%; in [8], 66%; in data set [9] it was 22.4%; in data set [10], 77.3%. For the same compound, the Activity in data set [11] was 49.1%; in data set [12], 83.2%; in data set [13], 8.3%; in data set [14] it was 41.8%; in the data set with PC-12 [15] it was “Dose-dependent effect”; in data set [16] it was “Non-toxic”. Also, the Activity result in the data set with PC-12 [17] was “Dose-dependent effect”. Besides, the IC50 stood at 2800 nM against Cholinesterase [2], 1900 nM against Acetylcholinesterase [4], 6900 nM at Acetylcholinesterase [5] and 3100 nM against Cholinesterase [6].
For `CCNCc1cccc2[nH]c3cc(Cl)ccc3c12`, the half-inhibitory concentration (IC50) was 7900 nM against Cholinesterase [2], 2100 nM at Acetylcholinesterase [4], 5100 nM on Acetylcholinesterase [5] and 1900 nM on Cholinesterase [6]. Besides, the Activity in [18] stood at 71.4%; in [19], 83.2%; in data set [21] it was 93.2%; in [22], 30.1%; in data set [23], 31.6%; in [24] it was 44.7%. Besides, the Activity in [26] worked out at 51.4%; in data set [27], 60.1%; in [28] it was 11%; in [29], 14.7%. Further, the result in the data set with PC-12 [20] was inactive. Also, the result with PC-12 [25] was Active.
